Reference: ChEMBL document CHEMBL3286203, “Reactive oxygen species (ROS) inducible DNA cross-linking agents and their effect on cancer cells and normal lymphocytes” (J Med Chem, 2014)
Calls of active or inactive are those of the source. The rule behind the calls is not given here.

What was measured:
[1] = tested on: MOLT-4; test: Cytotoxicity against human MOLT4 cells assessed as growth inhibition at 10 uM after 48 hrs by SRB assay; assay type: functional, cell-based
In short: (§1)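 Single-dose screen run by the NCI Developmental Therapeutics Program (NCI-60). Cells were grown in RPMI 1640 with 5% fetal bovine serum and 2 mM L-glutamine. They were plated at 5000–40 000 cells/well, depending on doubling time. Each line was run in two plates and exposed to 10 μM drug for 48 h at 37 °C, 5% CO2, 100% humidity. Read-out was growth percent.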

[2] = tested on: HOP-62; test: Cytotoxicity against human HOP62 cells assessed as growth inhibition at 10 uM after 48 hrs by SRB assay; assay type: functional, cell-based
In short: (§2)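 NCI DTP 60-cell-line screen run at the NCI. Cells were grown in RPMI 1640 with 5% FBS and 2 mM L-glutamine. They were seeded at 5000–40 000 cells/well depending on doubling time and grown in two plates per line. Each was exposed to a single 10 μM dose for 48 h at 37 °C, 5% CO2, 95% air, 100% humidity. Read-out was percent growth.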

[3] = tested on: Hs-578T; test: Cytotoxicity against human Hs578T cells assessed as growth inhibition at 10 uM after 48 hrs by SRB assay; assay type: functional, cell-based; in short: as §2
[4] = tested on: Malme-3M; test: Cytotoxicity against human MALME-3M cells assessed as growth inhibition at 10 uM after 48 hrs by SRB assay; assay type: functional, cell-based; in short: as §2
[5] = tested on: HCT-15; test: Cytotoxicity against human HCT15 cells assessed as growth inhibition at 10 uM after 48 hrs by SRB assay; assay type: functional, cell-based; in short: as §2
[6] = tested on: UACC-257; test: Cytotoxicity against human UACC257 cells assessed as growth inhibition at 10 uM after 48 hrs by SRB assay; assay type: functional, cell-based
In short: (§3)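 NCI-60 DTP human tumour line screen. Cells grown in RPMI 1640 with 5% fetal bovine serum and 2 mM L-glutamine, plated at 5000–40 000 cells/well according to doubling time. Single dose of 10 μM for 48 h at 37 °C, 5% CO2, 95% air, 100% humidity, two plates per line. Read-out is growth percent.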

[7] = tested on: SNB-19; test: Cytotoxicity against human SNB19 cells assessed as growth inhibition at 10 uM after 48 hrs by SRB assay; assay type: functional, cell-based; in short: as §3
[8] = tested on: OVCAR-8; test: Cytotoxicity against human OVCAR8 cells assessed as growth inhibition at 10 uM after 48 hrs by SRB assay; assay type: functional, cell-based; in short: as §1
[9] = tested on: M14; test: Cytotoxicity against human M14 cells assessed as growth inhibition at 10 uM after 48 hrs by SRB assay; assay type: functional, cell-based; in short: as §2
[10] = tested on: SK-OV-3; test: Cytotoxicity against human SKOV3 cells assessed as growth inhibition at 10 uM after 48 hrs by SRB assay; assay type: functional, cell-based; in short: as §1
[11] = tested on: PC-3; test: Cytotoxicity against human PC3 cells assessed as growth inhibition at 10 uM after 48 hrs by SRB assay; assay type: functional, cell-based; in short: as §1
[12] = tested on: IGROV-1; test: Cytotoxicity against human IGROV1 cells assessed as growth inhibition at 10 uM after 48 hrs by SRB assay; assay type: functional, cell-based; in short: as §2
[13] = tested on: NCI/ADR-RES; test: Cytotoxicity against human NCI-ADR-RES cells assessed as growth inhibition at 10 uM after 48 hrs by SRB assay; assay type: functional, cell-based; in short: as §1
[14] = tested on: BT-549; test: Cytotoxicity against human BT549 cells assessed as growth inhibition at 10 uM after 48 hrs by SRB assay; assay type: functional, cell-based; in short: as §2
[15] = tested on: MDA-MB-435; test: Cytotoxicity against human MDA-MB-435 cells assessed as growth inhibition at 10 uM after 48 hrs by SRB assay; assay type: functional, cell-based; in short: as §1
[16] = tested on: NCI-H522; test: Cytotoxicity against human NCI-H522 cells assessed as growth inhibition at 10 uM after 48 hrs by SRB assay; assay type: functional, cell-based; in short: as §1
[17] = Induction of [32P]-labeled 49-mer oligonucleotide duplex DNA 12 with GNC sequence at terminus (unknown origin) interstrand cross-linking at 1 mM after 16 hrs by PAGE in presence of H2O2
In short: (§4)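 32P-labelled 12a (1.0 μM) annealed with 1.5 equiv of 12b in 10 mM potassium phosphate pH 7 / 100 mM NaCl (65 °C for 3 min, then slow cooling). Duplex incubated with compound (final 1 μM–5 mM), with or without H2O2, in NaCl and potassium phosphate pH 8 at room temperature for 16 h. Quenched in formamide; 20% denaturing PAGE.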

[18] = tested on: HCC 2998; test: Cytotoxicity against human HCC2998 cells assessed as growth inhibition at 10 uM after 48 hrs by SRB assay; assay type: functional, cell-based; in short: as §2
[19] = tested on: HL-60(TB); test: Cytotoxicity against human HL-60(TB) cells assessed as growth inhibition at 10 uM after 48 hrs by SRB assay; assay type: functional, cell-based; in short: as §2
[20] = tested on: TK-10; test: Cytotoxicity against human TK10 cells assessed as growth inhibition at 10 uM after 48 hrs by SRB assay; assay type: functional, cell-based; in short: as §3
[21] = tested on: RPMI-8226; test: Cytotoxicity against human RPMI8226 cells assessed as growth inhibition at 10 uM after 48 hrs by SRB assay; assay type: functional, cell-based; in short: as §1
[22] = tested on: CCRF-CEM; test: Cytotoxicity against human CCRF-CEM cells assessed as growth inhibition at 10 uM after 48 hrs by SRB assay; assay type: functional, cell-based; in short: as §2
[23] = tested on: K562; test: Cytotoxicity against human K562 cells assessed as growth inhibition at 10 uM after 48 hrs by SRB assay; assay type: functional, cell-based; in short: as §2
[24] = tested on: COLO 205; test: Cytotoxicity against human COLO205 cells assessed as growth inhibition at 10 uM after 48 hrs by SRB assay; assay type: functional, cell-based; in short: as §2
[25] = tested on: UACC-62; test: Cytotoxicity against human UACC62 cells assessed as growth inhibition at 10 uM after 48 hrs by SRB assay; assay type: functional, cell-based; in short: as §3
[26] = tested on: NCI-H23; test: Cytotoxicity against human NCI-H23 cells assessed as growth inhibition at 10 uM after 48 hrs by SRB assay; assay type: functional, cell-based; in short: as §1
[27] = tested on: MCF7; test: Cytotoxicity against human MCF7 cells assessed as growth inhibition at 10 uM after 48 hrs by SRB assay; assay type: functional, cell-based; in short: as §1
[28] = tested on: OVCAR-4; test: Cytotoxicity against human OVCAR4 cells assessed as growth inhibition at 10 uM after 48 hrs by SRB assay; assay type: functional, cell-based; in short: as §1
[29] = tested on: RXF 393; test: Cytotoxicity against human RXF393 cells assessed as growth inhibition at 10 uM after 48 hrs by SRB assay; assay type: functional, cell-based; in short: as §1
[30] = tested on: KM12; test: Cytotoxicity against human KM12 cells assessed as growth inhibition at 10 uM after 48 hrs by SRB assay; assay type: functional, cell-based; in short: as §2
[31] = tested on: SK-MEL-28; test: Cytotoxicity against human SK-MEL-28 cells assessed as growth inhibition at 10 uM after 48 hrs by SRB assay; assay type: functional, cell-based; in short: as §1
[32] = tested on: A498; test: Cytotoxicity against human A498 cells assessed as growth inhibition at 10 uM after 48 hrs by SRB assay; assay type: functional, cell-based; in short: as §2
[33] = tested on: A549; test: Cytotoxicity against human A549 cells assessed as growth inhibition at 10 uM after 48 hrs by SRB assay; assay type: functional, cell-based; in short: as §2
[34] = tested on: SF-295; test: Cytotoxicity against human SF295 cells assessed as growth inhibition at 10 uM after 48 hrs by SRB assay; assay type: functional, cell-based; in short: as §1
[35] = tested on: NCI-H460; test: Cytotoxicity against human NCI-H460 cells assessed as growth inhibition at 10 uM after 48 hrs by SRB assay; assay type: functional, cell-based; in short: as §1
[36] = Induction of [32P]-labeled 49-mer oligonucleotide duplex DNA 12 with GNC sequence at terminus (unknown origin) interstrand cross-linking at 1 mM after 16 hrs by PAGE; in short: as §4

SMILES	growth inhibition (GI) [1]	growth inhibition (GI) [2]	growth inhibition (GI) [3]	growth inhibition (GI) [4]	growth inhibition (GI) [5]	growth inhibition (GI) [6]	growth inhibition (GI) [7]	growth inhibition (GI) [8]	growth inhibition (GI) [9]	growth inhibition (GI) [10]	growth inhibition (GI) [11]	growth inhibition (GI) [12]	growth inhibition (GI) [13]	growth inhibition (GI) [14]	growth inhibition (GI) [15]	growth inhibition (GI) [16]	Activity [17]	growth inhibition (GI) [18]	growth inhibition (GI) [19]	growth inhibition (GI) [20]	other results
CC1(C)OB(c2ccc(COC(=O)N(CCCl)CCCl)cc2)OC1(C)C	inactive	inactive	inactive	inactive	inactive	inactive	inactive	inactive	inactive	inactive	inactive	inactive	inactive	inactive	inactive	inactive	inactive	inactive	inactive	inactive	growth inhibition (GI) [21]: inactive; growth inhibition (GI) [22]: inactive; growth inhibition (GI) [23]: inactive; growth inhibition (GI) [24]: inactive; growth inhibition (GI) [25]: inactive; growth inhibition (GI) [26]: inactive; growth inhibition (GI) [27]: inactive; growth inhibition (GI) [28]: inactive; growth inhibition (GI) [29]: inactive; growth inhibition (GI) [30]: inactive; growth inhibition (GI) [31]: inactive; growth inhibition (GI) [32]: inactive; growth inhibition (GI) [33]: inactive; growth inhibition (GI) [34]: inactive; growth inhibition (GI) [35]: inactive; Activity [36]: inactive
CC1(C)OB(c2ccc(N(CCBr)CCBr)cc2)OC1(C)C	Active	Active	Active	Active	Active	Active	Active	Active	Active	Active	Active	Active	Active	Active	Active	Active	37%	Active	Active	Active	growth inhibition (GI) [21]: Active; growth inhibition (GI) [22]: Active; growth inhibition (GI) [23]: Active; growth inhibition (GI) [24]: Active; growth inhibition (GI) [25]: Active; growth inhibition (GI) [26]: Active; growth inhibition (GI) [27]: Active; growth inhibition (GI) [28]: Active; growth inhibition (GI) [29]: Active; growth inhibition (GI) [30]: Active; growth inhibition (GI) [31]: Active; growth inhibition (GI) [32]: Active; growth inhibition (GI) [33]: Active; growth inhibition (GI) [34]: Active; growth inhibition (GI) [35]: Active; Activity [36]: inactive
